ChEMBL document CHEMBL3763082, “Design and synthesis of novel hybrid sydnonimine and prodrug useful for glaucomatous optic neuropathy” (Bioorg Med Chem Lett, 2016)
The source made the active and inactive calls. The calls are words filed in the database; no cut-off is given here.

Key:
[1] = system: Rhesus monkey; assay: Suppression of elevated intraocular pressure in lasered monkey eye at 150 ug at 6 hrs; type: functional, Macaca mulatta
[2] = Half life of compound in 0.5 M phosphate buffer at pH 7.4 at 25 degC by LC/MS analysis; type: physicochemical; conditions: for half-life: phosphate buffer; for t1/2: buffer
[3] = Half life of compound in 0.5 M phosphate buffer at pH 6.5 at 25 degC by LC/MS analysis; type: physicochemical; conditions: for half-life: phosphate buffer; for t1/2: buffer
[4] = Cytotoxicity against human NTM5 cells assessed as cell viability at 100 uM after 24 hrs by MTT assay; type: cell-based
In short: (§1)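 About 3000 NTM5 trabecular meshwork cells or transformed 661 W photoreceptor cells seeded per well, exposed to 10, 50 or 100 μM for 24 h; vehicle DMEM/DMSO (1 mL/10 μL). Viability by MTT-type kit (tetrazolium reduced to formazan), absorbance 490 nm; eight biological replicates.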

[5] = Cytotoxicity against mouse 661W cells assessed as cell viability at 100 uM after 24 hrs by MTT assay; type: cell-based; in short: as §1
[6] = system: 661W; assay: Increase in number of mouse 661W cells at 10 to 50 uM after 24 hrs by MTT assay relative to vehicle control; type: functional, cell-based; in short: as §1
[7] = Upregulation of SOD in H2O2-induced mouse 661W cells at 50 to 100 uM by Cayman's superoxide dismutase assay; type: functional
In short: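 SOD activity in 661 W cells treated with test agent in combination with H2O2, vehicle DMEM plus DMSO; commercial kit detecting superoxide generated by xanthine oxidase/hypoxanthine with a tetrazolium salt, per manufacturer's instructions.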

[8] = Induction of nitric oxide release in 50 mM phosphate buffer at pH 7.4 after 10 mins by Greiss assay; type: physicochemical; conditions: pH 7.4, 10 min
[9] = Neuroprotective effect against H2O2-induced oxidative stress in mouse 661W cells assessed as cell viability at 50 to 100 uM by MTT assay relative to control; type: functional, cell-based

**Q.** For `O=[N+]([O-])OCC(CO[N+](=O)[O-])O[N+](=O)[O-]` [NITROGLYCERIN], which Activity [1] is on record?
**A.** 13%

**Q.** For `CC1(C)CC([n+]2cc([NH-])on2)CC(C)(C)N1O.Cl`, which half-life [2] is on record?
**A.** < 24 h

**Q.** And the half-life [3]?
**A.** < 24 h

**Q.** And the Activity [4]?
**A.** Non-toxic

**Q.** And the Activity [5]?
**A.** Non-toxic

**Q.** What about the Activity [6] of the same compound?
**A.** Active

**Q.** And the Activity [7]?
**A.** Active

**Q.** And the Activity [8]?
**A.** Active

**Q.** What about the Activity [9] of the same compound?
**A.** Active

**Q.** Which t1/2 [2] does the source give for `CC(OC(=O)[N-]c1c[n+](C2CC(C)(C)N(O)C(C)(C)C2)no1)OC(=O)C(C)(C)C` (stereo not given) here?
**A.** 9.1 months

**Q.** What about the t1/2 [3] of the same compound?
**A.** 15.3 months

**Q.** With `N=c1c[n+](N2CCOCC2)[n-]o1` [LINSIDOMINE] as the compound, how does the half-life [2] read?
**A.** < 24 h

**Q.** And the half-life [3]?
**A.** < 24 h

**Q.** What about the Activity [8] of the same compound?
**A.** Active

**Q.** Which results are given for `CC(OC(=O)[N-]c1c[n+](N2CCOCC2)no1)OC(=O)C(C)(C)C` (stereo not given)?
**A.** t1/2 [2]: 9 months; t1/2 [3]: 18 months

**Q.** For `CC1(C)CC(O)CC(C)(C)N1[O]`, which Activity [6] is on record?
**A.** inactive

**Q.** Which Activity [1] does the source give for `CC1(C)CC(O[N+](=O)[O-])CC(C)(C)N1O` here?
**A.** 20%

**Q.** Which Activity [6] does the source give for `[NH-]c1c[n+](N2CCOCC2)no1` here?
**A.** inactive

**Q.** What about the Activity [7] of the same compound?
**A.** inactive
